The results in this text go back to ChEMBL document CHEMBL1124173, “Enantiomers of 7-(2,3-epoxypropoxy)actinomycin D as dual-action DNA-acting antitumor agents” (J Med Chem, 1988).

Test [1] concerns L1210. The test can be described thus: Inhibition of synthesis of [5-3H]-uridine into RNA in L1210 cells. The following applies: l1210. Type of test: functional, cell-based, Mus musculus. A digest of the protocol: (§1)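 Actively growing L1210 cells in vitro. Incorporation of [5-3H]uridine into RNA, or [methyl-14C]thymidine into DNA, compared with untreated cells. IC50 is micromolar drug concentration giving 50% reduction in incorporation rate.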

Test [2] deals with L1210. The test is described as follows: Inhibition of synthesis of [methyl-14C] thymidine into DNA, in L1210 cells. The settings on record: Mus musculus, L1210. Type of test: functional, cell-based, Mus musculus. The method, boiled down: as §1
A short description of test [3]: Molar ratio of DNA to total amount of compound that is bound both intercalatively and covalently to calf thymus DNA helix. Type of test: functional. A digest of the protocol: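 [3H]Drug and purified calf thymus DNA dialyzed at 37 °C in Tris HCl pH 7.4 (20 mM per footnote; 25 mM in methods). Equilibrated complex precipitated twice with ethanol to remove unbound drug. Molar DNA/drug ratio based on total bound drug, intercalative plus covalent.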

The nature of test [4]: ratio of DNA to compound bound entirely by covalent bonding to DNA base. The class given is functional. The method, boiled down: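 [3H]Drug and purified calf thymus DNA dialyzed at 37 °C in Tris HCl buffer; complex twice ethanol-precipitated to remove unbound drug. Molar DNA/drug ratio calculated from drug bound only covalently to DNA bases.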
The species named for test [5] is Mus musculus. The test can be described thus: Antitumor activity measured as optimal dose, against C26 colon carcinoma. The class given is functional. The method, boiled down: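 Primary colon C26 carcinoma cells (trypan blue excluding, 2.5 × 10^5 cells/mouse) implanted in CDF1 mice on day 0. Drug given ip on days 1, 5 and 9 in 0.1 mL 5% v/v Me2SO-saline. Optimal dose in […]; %ILS and 60-day survivors scored.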

Test [6] has as its system Mus musculus. The test is described as follows: Antitumor activity measured as % increase in life span, for iv administration of compound and sc inoculation of B16 melanoma.
Test [7] concerns Mus musculus. The test is described as follows: Antitumor activity measured as median survival time, for iv administration and sc inoculation of B16 melanoma.
The species entered for test [8] is Mus musculus. The test is described as follows: Antitumor activity measured as median survival time, against C26 colon carcinoma. The class given is functional. A digest of the protocol:
(§2)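 C26 primary colon carcinoma cells (trypan blue excluding, 2.5 × 10^5 cells/mouse) implanted in CDF1 mice on day 0. Drug given ip on days 1, 5 and 9 in 0.1 mL 5% v/v Me2SO-saline at optimal dose. Read-out is median survival time; %ILS is drug-treated over control, excluding survivors. Sixty-day survivors are counted.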

The species entered for test [9] is Mus musculus. The test can be described thus: Antitumor activity measured as % increase in life span, against C26 colon carcinoma. Type of test: functional. The method, boiled down: as §2
The subject of test [10] is Mus musculus. The test can be described thus: Antitumor activity measured as % increase in life span, for ip administration of compound and ip inoculation of B16 melanoma. The class given is functional. A digest of the protocol: (§3)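 B16 brei (tumor weight/Hank's balanced salt solution 1:5, 0.2 mL) implanted sc or ip into groups of nine BDF1 mice on day 0. Drug given iv on day 1 (sc tumor) or ip on days 1, 5 and 9 (ip tumor), in 0.1 mL 5% v/v Me2SO-saline. Read-out is median survival time and %ILS versus untreated controls, excluding sixty-day survivors.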

For test [11], the system named is Mus musculus. The test is described as follows: Antitumor activity measured as median survival time, for ip administration and ip inoculation of B16 melanoma. The class given is functional. The method, boiled down:
as §3

Regarding `Cc1c2oc3c(C)c(OCC4CO4)cc(C(=O)N[C@@H]4C(=O)N[C@H](C(C)C)C(=O)N5CCC[C@H]5C(=O)N(C)CC(=O)N(C)[C@@H](C(C)C)C(=O)O[C@@H]4C)c3nc-2c(C(=O)N[C@@H]2C(=O)N[C@H](C(C)C)C(=O)N3CCC[C@H]3C(=O)N(C)CC(=O)N(C)[C@@H](C(C)C)C(=O)O[C@@H]2C)c(N)c1=O` (stereo in doubt; 3b), the IC50 (commonly the midpoint of a concentration-inhibition curve) was 24 nM in [1] and 80 nM in [2].
`Cc1c2oc3c(C)c(OC[C@H]4CO4)cc(C(=O)N[C@@H]4C(=O)N[C@H](C(C)C)C(=O)N5CCC[C@H]5C(=O)N(C)CC(=O)N(C)[C@@H](C(C)C)C(=O)O[C@@H]4C)c3nc-2c(C(=O)N[C@@H]2C(=O)N[C@H](C(C)C)C(=O)N3CCC[C@H]3C(=O)N(C)CC(=O)N(C)[C@@H](C(C)C)C(=O)O[C@@H]2C)c(N)c1=O` came in with a 50% inhibitory concentration (IC50) in test [2] of 60 nM.
In the case of `Cc1c2oc3c(C)c(OC[C@H]4CO4)cc(C(=O)N[C@@H]4C(=O)N[C@@H](C(C)C)C(=O)N5CCC[C@H]5C(=O)N(C)CC(=O)N(C)[C@@H](C(C)C)C(=O)O[C@H]4C)c3nc-2c(C(=O)N[C@@H]2C(=O)N[C@@H](C(C)C)C(=O)N3CCC[C@H]3C(=O)N(C)CC(=O)N(C)[C@@H](C(C)C)C(=O)O[C@H]2C)c(N)c1=O`, the Ratio in test [3] turned out to be 30; in test [4] it was 500.
For `COc1cccc2c1C(=O)c1c(O)c3c(c(O)c1C2=O)C[C@@](O)(C(=O)CO)C[C@@H]3O[C@H]1C[C@H](N)[C@H](O)[C@H](C)O1` [DOXORUBICIN], the Dose in [5] stood at 2.5 mg/kg. For the same molecule, the values for the ILS in test [6], in [9] and in test [10] were 79%, 118% and 224%, respectively. The MST in test [7] turned out to be 59 days; in test [8], 48 days; in test [11], 60 days.
Regarding `Cc1c2oc3c(C)c(OCC4CO4)cc(C(=O)N[C@@H]4C(=O)N[C@@H](C(C)C)C(=O)N5CCC[C@H]5C(=O)N(C)CC(=O)N(C)[C@@H](C(C)C)C(=O)O[C@H]4C)c3nc-2c(C(=O)N[C@@H]2C(=O)N[C@@H](C(C)C)C(=O)N3CCC[C@H]3C(=O)N(C)CC(=O)N(C)[C@@H](C(C)C)C(=O)O[C@H]2C)c(N)c1=O` (stereo in doubt), the values for the Ratio in test [3] and in test [4] were 32 and 520, respectively.
